pIC50: −log10 of the molar value. Activity calls are given as the source filed them. The rule behind the calls is not given here.
Tests used:
[1] = system: K562; test: Cytotoxicity against human K562 cells incubated for 72 hrs by Sulphorhodamine assay; format: functional, cell-based; settings: K562, 72 h
[2] = organism: Homo sapiens; test: Selectivity ratio, ratio of inhibition of HDAC in human HeLa nuclear extract assessed as residual activity to inhibition of human recombinant HDAC6 assessed as residual activity
Outline: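 Compounds at 20 μM tested by fluorometric assay on HeLa nuclear extract (class I/II HDACs) and on human recombinant HDAC6. Residual activity is expressed relative to untreated control. Selectivity is the ratio of PanHDAC to HDAC6 residual activity: ≥7 high, 2.5–6.9 moderate, <2.5 low.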

[3] = system: MCF7; test: Cytotoxicity against human MCF7 cells incubated for 72 hrs by Sulphorhodamine assay; format: functional, cell-based; settings: MCF7, 72 h
[4] = Cytotoxicity against african green monkey Vero cells incubated for 72 hrs by Sulphorhodamine assay; format: toxicity, cell-based; settings: African green monkey (Chlorocebus sabaeus)
[5] = Selectivity index, ratio of IC50 for african green monkey Vero cells to IC50 for human K562 cells; format: toxicity; settings: Vero cells versus K562 cells, read-out: Ratio IC50
[6] = system: MDA-MB-231; test: Cytotoxicity against human MDA-MB-231 cells incubated for 72 hrs by Sulphorhodamine assay; format: functional, cell-based; settings: MDA-MB-231, 72 h
[7] = Antiinflammatory activity in mouse peritoneal macrophage assessed as inhibition of LPS-induced TNFalpha production at 1 ug/ml relative to control; format: functional; design: scale not given: the % may be the effect or the level left; settings: dose 1 µg/ml
[8] = Antiinflammatory activity in mouse peritoneal macrophage assessed as inhibition of LPS-induced IL6 production at 1 ug/ml relative to control; format: functional; design: scale not given: the % may be the effect or the level left; settings: dose 1 µg/ml
[9] = Antiinflammatory activity in mouse peritoneal macrophage assessed as reduction in LPS-induced TNFalpha production at 1 ug/ml; format: functional; settings: dose 1 µg/ml
[10] = Antiinflammatory activity in mouse peritoneal macrophage assessed as reduction in LPS-induced IL6 production at 1 ug/ml; format: functional; settings: dose 1 µg/ml
[11] = Antiinflammatory activity in mouse peritoneal macrophage assessed as inhibition of LPS-induced TNFalpha production at 10 ug/ml relative to control; format: functional; design: scale not given: the % may be the effect or the level left; settings: dose 10 µg/ml
[12] = molecular target: T1, Tubulin (Homo sapiens) (UniProt P68371+Q9H4B7+P0DPH7+P68366+Q13509+Q71U36+P04350+Q3ZCM7+P07437+P68363+Q9BQE3+Q6PEY2+Q13885+Q9BVA1+Q9BUF5); test: Induction of microtubule stabilization in human HeLa cells assessed as effect on cellular cytoskeletal network of tubulin at 5 to 10 uM incubated for 4 hrs by Alexa Fluor 488 staining based confocal microscopic analysis; format: cell-based; settings: dose 5-10 µM
Outline: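 HeLa cells treated for 4 h at 5 and 10 μM. Microtubules immunostained with Alexa Fluor 488-conjugated anti-β-tubulin and imaged by confocal microscopy with a 60× Plan Apochromat objective. References: paclitaxel 5 nM, podophyllotoxin 5 μM.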

[13] = Antiinflammatory activity in mouse peritoneal macrophage assessed as inhibition of LPS-induced IL6 production at 10 ug/ml relative to control; format: functional; design: scale not given: the % may be the effect or the level left; settings: dose 10 µg/ml
[14] = system: MDA-MB-231; test: Induction of cell cycle arrest in human MDA-MB-231 cells assessed as S phase arrest at 1.625 to 6.5 uM incubated for 24 hrs by propidium iodide staining based method; format: functional; settings: dose 1.625-6.5 µM
[15] = system: K562; test: Induction of cell cycle arrest in human K562 cells assessed as S phase arrest at 1.625 to 6.5 uM incubated for 24 hrs by propidium iodide staining based method; format: functional; settings: dose 1.625-6.5 µM
[16] = molecular target: T1, Tubulin (Homo sapiens); test: Induction of microtubule stabilization (unknown origin) at 1 to 5 uM; format: protein-complex assay; settings: dose 1-5 µM
[17] = Antiinflammatory activity in mouse peritoneal macrophage assessed as reduction in LPS-induced TNFalpha production at 10 ug/ml; format: functional; settings: dose 10 µg/ml
[18] = Antiinflammatory activity in mouse peritoneal macrophage assessed as reduction in LPS-induced IL6 production at 10 ug/ml; format: functional; settings: dose 10 µg/ml
[19] = system: MDA-MB-231; test: Induction of cell cycle arrest in human MDA-MB-231 cells assessed as S phase arrest at 0.285 to 1.14 uM incubated for 24 hrs by propidium iodide staining based method; format: functional; settings: dose 0.285-1.14 µM
[20] = molecular target: T1, Tubulin (Homo sapiens); test: Induction of microtubule stabilization (unknown origin) at 5 uM; format: protein-complex assay

| Structure (SMILES) | Ratio [2] | pIC50 [1] | pIC50 [3] | IC50 at 72 h [4] [µM] | selectivity ratio [5] | pIC50 [6] | other results |
| --- | --- | --- | --- | --- | --- | --- | --- |
| C[C@@H]1C[C@H]2[C@@H]3CCC4=CC(=O)C=C[C@]4(C)[C@@]3(F)[C@@H](O)C[C@]2(C)[C@@]1(O)C(=O)CO [DEXAMETHASONE] | – | – | – | – | – | – | Activity [7]: 52.82%; Activity [8]: 40.5%; Activity [9]: 581.27 pg/mL; Activity [10]: 1792.75 pg/mL |
| COc1cc2c(cc1OC)C(=O)C(Cc1ccc(C(=O)NO)cc1)C2 (stereo not drawn) | – | < 4.00 | < 4.00 | 193 | – | < 4.00 | – |
| COc1ccc2c(c1)C/C(=C/c1ccc(/C=C/C(=O)NO)cc1)C2=O | > 7 | < 4.00 | 4.01 | 100 | ≤ 1 | < 4.00 | – |
| CC/C(=C(\c1ccccc1)c1ccc(OCCN(C)C)cc1)c1ccccc1 [TAMOXIFEN] | – | – | – | 36.2 | – | 4.73 | – |
| COc1cccc2c1C(=O)c1c(O)c3c(c(O)c1C2=O)C[C@@](O)(C(=O)CO)C[C@@H]3O[C@H]1C[C@H](N)[C@H](O)[C@H](C)O1 [DOXORUBICIN] | – | 5.28 | – | 1.87 | – | 6.24 | Activity [19]: Active |
| CN1CCc2c(c3ccccc3n2Cc2ccc(C(=O)NO)cc2)C1 [TUBASTATIN A] | – | 5.68 | – | – | – | – | – |
| COc1ccc2c(c1)CC(Cc1ccc(C(=O)NO)cc1)C2=O (stereo not drawn) | – | 4.73 | 4.26 | 55.5 | 2.99 | 4.54 | – |
| COc1cc([C@@H]2c3cc4c(cc3[C@H](O)[C@H]3COC(=O)[C@H]23)OCO4)cc(OC)c1OC [PODOFILOX] | – | 4.74 | 5.00 | – | – | 4.69 | – |
| COc1ccc2c(c1)CC(Cc1ccc(CCC(=O)NO)cc1)C2=O (stereo not drawn) | – | 4.21 | 4.03 | 114 | 1.85 | < 4.00 | – |
| COc1cc2c(cc1OC)C(=O)C(Cc1ccc(CCC(=O)NO)cc1)C2 (stereo not drawn) | – | 4.52 | 4.29 | 48.7 | 1.6 | 4.49 | – |
| CC(=O)O[C@H]1C(=O)[C@@]2(C)[C@H]([C@H](OC(=O)c3ccccc3)[C@]3(O)C[C@H](OC(=O)[C@H](O)[C@@H](NC(=O)c4ccccc4)c4ccccc4)C(C)=C1C3(C)C)[C@]1(OC(C)=O)CO[C@@H]1C[C@@H]2O | – | – | – | – | – | – | Activity [20]: Active |

Second part, led by results:

| Ratio [2] | Structure (SMILES) | pIC50 [1] | pIC50 [3] | IC50 at 72 h [4] [µM] | selectivity ratio [5] | pIC50 [6] | other results |
| --- | --- | --- | --- | --- | --- | --- | --- |
| inactive | COc1cc2c(cc1OC)C(=O)/C(=C\c1ccc(/C=C/C(=O)NO)cc1)C2 | < 4.00 | < 4.00 | 129 | > 1 | < 4.00 | – |
| > 7 | COc1ccc2c(c1)C/C(=C/c1ccc(C(=O)NOCc3ccccc3)cc1)C2=O | – | – | – | – | – | – |
| 2.5 | COc1cc(C2c3c(cc(OC)c(OC)c3OC)C(=O)C2Cc2ccc(CCC(=O)NO)cc2)cc(OC)c1OC (stereo not drawn) | 4.29 | 4.28 | 76.2 | 1.47 | 4.68 | – |
| > 7 | COc1cc(C2/C(=C/c3ccc(OCCCC(=O)NO)cc3)C(=O)c3cc(OC)c(OC)c(OC)c32)cc(OC)c1OC (stereo not drawn) | 5.78 | 4.30 | 47.2 | 28.4 | 5.49 | Activity [11]: 15.04%; Activity [12]: Active; Activity [13]: 12.11%; Activity [14]: Active; Activity [7]: 12.34%; Activity [8]: 9.38%; Activity [15]: Active; Activity [16]: Active; Activity [9]: 1180.12 pg/mL; Activity [17]: 1046.79 pg/mL; Activity [10]: 2730.53 pg/mL; Activity [18]: 2648.31 pg/mL |
| 2.5 | COc1ccc2c(c1)C/C(=C/c1ccc(/C=C/C(=O)NOCc3ccccc3)cc1)C2=O | – | – | – | – | – | – |
| > 7 | COc1cc2c(cc1OC)C(=O)/C(=C\c1ccc(C(=O)NOCc3ccccc3)cc1)C2 | – | – | – | – | – | – |
| inactive | COc1cc(C2/C(=C/c3ccc(C(=O)NO)cc3)C(=O)c3cc(OC)c(OC)c(OC)c32)cc(OC)c1OC (stereo not drawn) | 4.32 | 4.22 | 72.2 | 1.51 | < 4.00 | – |
| > 7 | COc1cc2c(cc1OC)C(=O)/C(=C\c1ccc(C(=O)NO)cc1)C2 | 4.33 | < 4.00 | 88.4 | 1.88 | < 4.00 | – |
| > 7 | COc1cc(C2c3c(cc(OC)c(OC)c3OC)C(=O)C2Cc2ccc(C(=O)NO)cc2)cc(OC)c1OC (stereo not drawn) | 4.43 | 4.06 | 91.8 | 2.5 | < 4.00 | – |
| inactive | COc1cc(C2/C(=C/c3ccc(/C=C/C(=O)NOC(C)=O)cc3)C(=O)c3cc(OC)c(OC)c(OC)c32)cc(OC)c1OC (stereo not drawn) | 4.63 | 4.12 | 47.5 | 2.01 | 4.72 | – |
| 2.5 | COc1cc2c(cc1OC)C(=O)/C(=C\c1ccc(/C=C/C(=O)NOCc3ccccc3)cc1)C2 | – | – | – | – | – | – |

Reference: ChEMBL document CHEMBL5257120 (Bioorg Med Chem, 2023)
